ChEMBL document CHEMBL4382237, “Design, Synthesis, and Biological Evaluation of 2-Nitroimidazopyrazin-one/-es with Antitubercular and Antiparasitic Activity” (J Med Chem, 2018)
≈ marks a conversion by molar mass, not a printed value.

How the values were obtained:
Entamoeba histolytica = assay: Antiparasitic activity against Entamoeba histolytica HM-1:IMSS trophozoites after 24 to 48 hrs by CellTiter-Glo luminescent cell viability assay; format: functional, organism-based
Method in brief: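 Axenic trophozoites were kept in TYI-S-33 with penicillin (100 U/mL) and streptomycin (100 µg/mL) and harvested in log phase. 5000 parasites per well were exposed to a final 8-point two-fold series of 0.39–50 µM, from 10 mM DMSO stocks. Plates were incubated 24–48 h at 37 °C under anaerobic conditions. ATP luminescence viability was read in triplicate. Percent inhibition is given at the highest concentration tested.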

[1] = Metabolic stability in CD-1 mouse plasma assessed as parent compound remaining at 3 uM after 2 hrs by LC-MS/MS analysis
[2] = Metabolic stability in human plasma assessed as parent compound remaining at 3 uM after 2 hrs by LC-MS/MS analysis
[3] = system: Mycobacterium tuberculosis; assay: Antibacterial activity against non-replicating Mycobacterium tuberculosis H37Rv after 5 days under hypoxic condition by resazurin dye-based fluorescence assay; format: functional; conditions: 120 h
Method in brief: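 Same H37Rv inoculum (OD600 0.001, ~2 x 10^4 CFU/mL) in 7H9S with serially diluted compound. Plates held 5 days at 0.1% oxygen, then resazurin plus Tween-80 added.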

[4] = Metabolic stability in CD-1 mouse liver microsomes assessed as parent compound remaining at 3 uM after 2 hrs by LC-MS/MS analysis
[5] = system: Mycobacterium tuberculosis; assay: Antibacterial activity against Mycobacterium tuberculosis H37Rv after 5 days under normoxic condition by resazurin dye-based fluorescence assay; format: functional, organism-based; conditions: for IC50: Mycobacterium tuberculosis, H37Rv, 120 h
Method in brief: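 H37Rv grown in 7H9/ADC/glycerol/Tyloxapol to mid-exponential phase, diluted to OD600 0.001 (~2 x 10^4 CFU/mL) in 7H9S with serially diluted compound. Incubated 5 days at 37 °C, then resazurin and Tween-80 added. Fluorescence (ex 530/em 590 nm) read after 24 h, normalised to no-drug and no-bacteria wells.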

Giardia intestinalis = assay: Antiparasitic activity against Giardia lamblia WB trophozoites after 24 to 48 hrs by CellTiter-Glo luminescent cell viability assay; conditions: Giardia duodenalis
[6] = system: Trypanosoma brucei brucei; assay: Antiparasitic activity against bloodstream form of Trypanosoma brucei brucei strain 427 after 48 hrs by resazurin dye-based assay; format: functional, organism-based; conditions: strain 427, 48 h
[7] = Metabolic stability in human liver microsomes assessed as parent compound remaining at 3 uM after 2 hrs by LC-MS/MS analysis
Klebsiella pneumoniae = assay: Antibacterial activity against Klebsiella pneumoniae 700603 by broth microdilution assay; format: functional
Method in brief: (§1)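 Broth microdilution run essentially per an earlier report. MIC taken as the lowest concentration with no visible growth. Replicates typically agreed within one 2-fold dilution. The median MIC is reported, with a range where the median fell between two tested concentrations.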

Cryptococcus neoformans = assay: Antifungal activity against Cryptococcus neoformans H99 ATCC […] broth microdilution assay; format: functional; conditions: var. grubii H99 ATCC 208821; method in brief: as §1
Pseudomonas aeruginosa = assay: Antibacterial activity against Pseudomonas aeruginosa ATCC 27853 by broth microdilution assay; format: functional; method in brief: as §1
Escherichia coli = assay: Antibacterial activity against Escherichia coli ATCC 25922 by broth microdilution assay; format: functional; method in brief: as §1
Staphylococcus aureus = assay: Antibacterial activity against methicillin-resistant Staphylococcus aureus ATCC […] by broth microdilution assay; format: functional
Candida albicans = assay: Antifungal activity against Candida albicans ATCC 90028 by broth microdilution assay; format: functional; method in brief: as §1
HepG2 = assay: Cytotoxicity against human HepG2 cells after 24 hrs by resazurin dye-based fluorescence assay; format: cell-based; conditions: hepg2, 24 h
Method in brief: (§2)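 HEK293 (3000/well) and HepG2 (5000/well) were grown 24 h in DMEM with 10% FBS at 37 °C, 5% CO2. Cells were then exposed 24 h to a dilution series up to 100 µM (0.5% DMSO). 5 µM resazurin was added for 2 h, read at ex 560/em 590. 1% Triton X-100 served as lysis control. CC50 was derived from the curves.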

HEK293 = assay: Cytotoxicity against HEK293 cells after 24 hrs by resazurin dye-based fluorescence assay; format: cell-based; conditions: human, hek293, 24 h; method in brief: as §2
Acinetobacter baumannii = assay: Antibacterial activity against Acinetobacter baumannii ATCC 19606 by broth microdilution assay; format: functional; conditions: ATCC 19606 = CIP 70.34 = JCM 6841; method in brief: as §1
Clostridioides difficile = assay: Antibacterial activity against Clostridium difficile 630 ATCC BAA-1382 by broth microdilution assay; format: functional; method in brief: as §1
physchem [8] = conditions: water
physchem [9] = conditions: PBS, pH 7.4
[10] = system: Trypanosoma brucei brucei; assay: Antiparasitic activity against bloodstream form of Trypanosoma brucei brucei strain 427 assessed as inhibition of parasitic growth at 40 uM after 48 hrs by resazurin dye-based assay relative to control; format: functional; conditions: strain 427, 48 h, read-out: GI
[11] = system: Mycobacterium tuberculosis; assay: Antibacterial activity against Mycobacterium tuberculosis H37Rv assessed as inhibition of bacterial growth at 32 ug/ml after 5 days under normoxic condition by resazurin dye-based fluorescence assay relative to control; format: functional; conditions: 120 h, read-out: GI

| SMILES | IC50 (Entamoeba histolytica; read-out: IC50) [µM] | Stability [2] [%] | MIC [3] [µg/mL] | Stability [4] [%] | MIC [5] [µg/mL] | IC50 (Giardia intestinalis) [µM] | IC50 (Giardia intestinalis; read-out: pIC50 (converted)) [µM] | IC50 ([6]; read-out: IC50) [µM] | IC50 ([6]; read-out: pIC50 (converted)) [µM] | Stability [7] [%] | MIC (Klebsiella pneumoniae) [µg/mL] | MIC (Cryptococcus neoformans) [µg/mL] | MIC (Pseudomonas aeruginosa) [µg/mL] | MIC (Escherichia coli) [µg/mL] | MIC (Staphylococcus aureus) [µg/mL] | MIC (Candida albicans) [µg/mL] | CC50 (HepG2) [µM] | CC50 (HEK293) [µM] | MIC (Acinetobacter baumannii) [µg/mL] | other results |
| --- | --- | --- | --- | --- | --- | --- | --- | --- | --- | --- | --- | --- | --- | --- | --- | --- | --- | --- | --- | --- |
| Cc1nc(OCc2ccc(OC(F)(F)F)cc2)c2nc([N+](=O)[O-])cn2c1C | 17 | > 99 | > 32 | < 0.5 | >32 | 8.6 | 7.94 | 10 | 10 | 44 |  |  |  |  |  |  |  |  |  | IC50 (Entamoeba histolytica; read-out: pIC50 (converted)): 15.8 µM; Stability [1]: > 99% |
| CC1CC(OC(=O)C(O)c2ccccc2)CC(C)(C)N1C (stereo not drawn) [EUCATROPINE] |  | 21 |  |  |  |  |  |  |  |  |  |  |  |  |  |  |  |  |  |  |
| NC(=O)Cn1ccn2cc([N+](=O)[O-])nc2c1=O |  |  | > 32 |  | >32 | > 50 | > 50.1 | > 40 | > 39.8 |  | > 32 | > 32 | > 32 | > 32 | > 32 | > 32 | > 100 | > 100 | > 32 |  |
| Cc1ccc(Cn2ccn3cc([N+](=O)[O-])nc3c2=O)cc1 | > 50 | > 99 |  | 96 |  | 3.4 | 3.16 |  |  | 97 | > 32 | > 32 | > 32 | > 32 | > 32 | > 32 |  |  | > 32 | Stability [1]: > 99%; MIC (Clostridioides difficile): > 64 µg/mL |
| O=c1c2nc([N+](=O)[O-])cn2ccn1Cc1ccccn1 |  |  | > 32 |  | >32 | 14 | 15.8 | 9.7 | 10 |  | > 32 | > 32 | > 32 | > 32 | > 32 | > 32 | > 100 | > 100 | > 32 | solubility kinetic at 24 h, 200 µM (physchem [8]): 176 µM (≈ 47.7 µg/mL); solubility kinetic at 24 h, 200 µM (physchem [9]): 184 µM (≈ 49.9 µg/mL) |
| O=c1c2nc([N+](=O)[O-])cn2ccn1CCc1ccc(OC(F)(F)F)cc1 |  |  | > 32 |  |  | 1.6 | 1.58 |  |  |  | > 32 | > 32 | > 32 | > 32 | > 32 | > 32 | > 100 | > 100 | > 32 | IC50 [5]: 8 µM; inhibition of growth at 40 µM [10]: 44%; inhibition of growth at 32 µg/mL [11]: 70% |
| Cc1ccc(CCn2ccn3cc([N+](=O)[O-])nc3c2=O)cc1 |  |  | > 32 |  |  | 3.2 | 3.16 | > 40 | > 39.8 |  | > 32 | > 32 | > 32 | > 32 | > 32 | > 32 | > 100 | > 100 | > 32 | IC50 [5]: 4 µM; inhibition of growth at 32 µg/mL [11]: 78% |
| O=[N+]([O-])c1cn2ccnc(OCc3ccccc3OC(F)(F)F)c2n1 |  |  | > 32 | < 0.5 | >32 | 12 | 12.6 | > 40 | > 39.8 | 51 | > 32 | > 32 | > 32 | > 32 | > 32 | > 32 | > 100 | > 100 | > 32 |  |
| O=c1[nH]c(-c2ccccc2)cn2cc([N+](=O)[O-])nc12 | > 25 |  | > 32 |  | >32 | 10 | 10 | 0.22 | 0.2 |  |  |  |  |  |  |  |  |  |  | IC50 (Entamoeba histolytica; read-out: pIC50 (converted)): > 25.1 µM; solubility kinetic at 24 h, 200 µM (physchem [8]): 27 µM (≈ 6.92 µg/mL); solubility kinetic at 24 h, 200 µM (physchem [9]): 17 µM (≈ 4.36 µg/mL) |
